Results from ChEMBL document CHEMBL1121663, “(Acylaryloxy)acetic acid diuretics. 3. 2,3-Dihydro-5-acyl-2-benzofurancarboxylic acids, a new class of uricosuric diuretics” (1981).

What was measured:
[1] = tested on: Rattus norvegicus; assay: Natriuretic activity in rats at 81 mg/kg of dosage; mequiv of Na; type: functional
In short: (§1)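 Rats housed three per metabolism cage received placebo vehicle or compound as a suspension in a final volume of 5.0 mL orally, with placebo groups run concurrently. Urine was collected over 0–5 h and analysed for Na+, K+ and Cl− by standard methods. Values are mequiv per cage, given as geometric means of three cages per dose level.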

[2] = tested on: Canis familiaris; assay: Compound was tested for diuretic activity in dogs at 5 mg/kg dose after intravenous administration measured as microequivalent of K+/minute; 5/19 (Control/Drug treated); type: functional, Canis lupus familiaris, Urine
In short: (§2)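 Intravenous dog clearance study. A priming iv injection of 1.5 mL/kg isoosmotic pH 7.4 phosphate buffer (20 mg PO4/kg) was given first. This was followed by infusion of 3 mL/min pH 7.4 buffer containing 4% mannitol (6.9 mg PO4/min) throughout the experiment. Urinary Na+, K+ and Cl- were measured by standard methods. Each value is the mean of the two highest consecutive 15-min collections.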

[3] = tested on: Canis familiaris; assay: Diuretic activity in dogs following 5 mg/kg oral administration.
[4] = tested on: Canis familiaris; assay: Compound was tested for diuretic activity in dogs at 5 mg/kg dose after oral administration measured as microequivalent of K+/minute; type: functional, Canis lupus familiaris, Urine
In short: (§3)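 Oral dog test: water loading (250 mL po, then 500 mL 1 h later). One hour later bladders were emptied by catheter and compound or placebo given in gelatin capsules. Dogs were kept in metabolism cages. Voided urine plus catheterized bladder urine was pooled at 5 h, and Na+, K+ and Cl- were measured by standard methods. Geometric means are reported.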

[5] = tested on: Rattus norvegicus; assay: Natriuretic activity in rats at 9 mg/kg of dosage; mequiv of Na; type: functional; in short: as §1
[6] = tested on: Canis familiaris; assay: Compound was tested for diuretic activity in dogs at 5 mg/kg dose after oral administration measured as microequivalent of Na+/minute; type: functional, Canis lupus familiaris, Urine; in short: as §3
[7] = Compound was tested for natriuretic activity in chimpanzee at 5 mg/kg dose activity is measured as ratio of clearance of urate / […]; Curate/Cinulin; type: functional
In short: (§4)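 Inulin iv gave GFR; urate and inulin clearances and Na+, K+, Cl- excretion were measured by AutoAnalyzer. Controls were three 20-min periods; compound was given orally in aqueous solution via nasal catheter. Response was the mean of eight 15-20 min periods, reported as treatment minus control from single experiments.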

[8] = tested on: Pan troglodytes; assay: Compound was tested for natriuretic activity in chimpanzee at 5 mg/kg dose activity is measured as microequivalent of Na+/minute; muequiv of Na+/min; type: functional; in short: as §4
[9] = tested on: Rattus norvegicus; assay: Natriuretic activity in rats at 27 mg/kg of dosage; mequiv of Na; type: functional; in short: as §1
[10] = tested on: Canis familiaris; assay: Compound was tested for diuretic activity in dogs at 5 mg/kg dose after oral administration measured as microequivalent of Cl-/minute; type: functional, Canis lupus familiaris, Urine; in short: as §3
[11] = tested on: Canis familiaris; assay: Compound was tested for diuretic activity in dogs at 5 mg/kg dose after intravenous administration measured as microequivalent of Cl-/minute; 9/510 (Control/Drug treated); type: functional, Canis lupus familiaris, Urine; in short: as §2
[12] = tested on: Rattus norvegicus; assay: Natriuretic activity in rats at 3 mg/kg of dosage; mequiv of Na; type: functional; in short: as §1
[13] = tested on: Canis familiaris; assay: Compound was tested for diuretic activity in dogs at 5 mg/kg dose after intravenous administration measured as microequivalent of Cl-/minute; type: functional, Canis lupus familiaris, Urine; settings: in the assay text read “oral” for “intravenous”
[14] = tested on: Canis familiaris; assay: Compound was tested for diuretic activity in dogs at 5 mg/kg dose after oral administration measured as microequivalent of Na+/minute
[15] = tested on: Canis familiaris; assay: Compound was tested for diuretic activity in dogs at 5 mg/kg dose after intravenous administration measured as microequivalent of K+/minute; type: functional, Canis lupus familiaris, Urine; settings: in the assay text read “oral” for “intravenous”
[16] = Activity is measured as ratio of clearance of urate / […] at […]; Curate/Cinulin; type: functional
In short: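 Inulin iv gave GFR, and urate clearance was measured by AutoAnalyzer. Controls came from three 20-min periods. Aqueous compound was given orally by nasal catheter, and the response was averaged over eight 15-20 min periods. Values are treatment minus control from single experiments.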

[17] = tested on: Canis familiaris; assay: Compound was tested for diuretic activity in dogs at 5 mg/kg dose after intravenous administration measured as microequivalent of Na+/minute; 3/84 (Control/Drug treated); type: functional, Canis lupus familiaris, Urine
[18] = tested on: Canis familiaris; assay: Compound was tested for diuretic activity in dogs at 5 mg/kg dose after intravenous administration, activity is expressed as urine volume; 0.4/2; type: functional, Canis lupus familiaris
[19] = tested on: Canis familiaris; assay: Compound was tested for diuretic activity in dogs at 5 mg/kg dose after intravenous administration measured as microequivalent of Na+/minute; 46/767 (Control/Drug treated); type: functional, Canis lupus familiaris, Urine
[20] = tested on: Canis familiaris; assay: Compound was tested for diuretic activity in dogs at 5 mg/kg dose after intravenous administration measured as microequivalent of Cl-/minute; 7/1385 (Control/Drug treated); type: functional, Canis lupus familiaris, Urine; in short: as §2

SMILES	Oral activity [1]	Urine volume [3] [mL]	Oral activity [4]	Oral activity [5]	Oral activity [6]	Ratio [7]	Oral activity [8]	Oral activity [9]	Oral activity [10]	Oral activity [12]	other results
O=C(O)c1cc2cc(C(=O)c3cccs3)c(Cl)c(Cl)c2o1	131	270	1.6	62	6.9	0.061	396	88	9.8	32	K+ excretion [2]: 19 µequiv/min; Cl- excretion [11]: 510 µequiv/min
N=C(N)NC(=O)C1Cc2cc(C(=O)c3cccs3)c(Cl)c(Cl)c2O1 (stereo not given)	159	212	1.2	98	4.9	–	–	143	4.8	72	Oral activity [13]: 4.8; Oral activity [14]: 4.9; Oral activity [15]: 1.2
O=C(c1cccs1)c1cc2c(c(Cl)c1Cl)O[C@@H](C(=O)O)C2	–	–	–	–	–	–	–	–	–	–	Ratio [16]: 0.157
CC(=O)c1cc2c(c(Cl)c1Cl)OC(C(=O)O)C2 (stereo not given)	161	–	–	26	–	–	–	76	–	13	Oral activity [17]: 3; Urine volume [18]: 0.4 mL/min
O=C(c1cccs1)c1cc2c(c(Cl)c1Cl)OC(CO)C2 (stereo not given)	72	–	–	45	–	–	–	68	–	16	–
O=C(c1cnsn1)c1cc2c(c(Cl)c1Cl)OC(C(=O)O)C2 (stereo not given)	284	–	–	82	–	0.096	88	230	–	38	Na+ excretion [19]: 767 µequiv/min
O=C(c1cccs1)c1cc2c(c(Cl)c1Cl)O[C@H](C(=O)O)C2	339	501	8.3	251	46	0.132	1451	283	53.7	177	Cl- excretion [20]: 1380 µequiv/min
NNC(=O)C1Cc2cc(C(=O)c3cccs3)c(Cl)c(Cl)c2O1 (stereo not given)	140	–	–	81	–	–	–	89	–	34	–
O=C(c1ccco1)c1cc2c(c(Cl)c1Cl)OC(C(=O)O)C2 (stereo not given)	322	–	–	150	–	–	–	218	–	69	–
